No end group written: not given here.
Columns and labels:
WW2W domain of WWOX = WW2W domain of WWOX (Homo sapiens, UniProt Q9NZC7, Y85W); assay: ITC binding of ErbB4 PPXY peptides to WW2W; conditions: for ΔH: Table 3, pH 7.0, 25°C, mean ± SD, at least three measurements
Outline: (§1)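 His-tagged human WWOX constructs: WW1 (residues 16–50), WW1–WW2 tandem (16–91), and WW2 (57–91) carrying Y85W. Expressed in E. coli BL21*(DE3) and purified by Ni-NTA then SEC. 12-mer ErbB4 peptides (4 mM in syringe) injected 25× into 40–60 μM protein at 25 °C. Buffer: 50mM sodium phosphate, 100mM NaCl, 1mM EDTA, 5mM β-mercaptoethanol, pH 7.0. Buffer-titration heats subtracted. One-site fit with stoichiometry fixed at 1 gives Kd and ΔH. At least 3 repeats, SD.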

WW1 domain of WWOX = target: T1, WW1 domain of WWOX (Homo sapiens, UniProt Q9NZC7); assay: ITC binding of ErbB4 PPXY peptides to WW1 domain of WWOX
T1 sequence (Q9NZC7 16-50 limits assumed): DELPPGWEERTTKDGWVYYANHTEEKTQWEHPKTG
Outline: as §1

[1] = target: T2, WW1–WW2 tandem module of WWOX (Homo sapiens, UniProt Q9NZC7); assay: ITC binding of ErbB4 PPXY peptides to WW1–WW2 tandem module of WWOX; conditions: Table 4, pH 7.0, 25°C, mean ± SD, at least three measurements
T2 sequence (Q9NZC7 16-91): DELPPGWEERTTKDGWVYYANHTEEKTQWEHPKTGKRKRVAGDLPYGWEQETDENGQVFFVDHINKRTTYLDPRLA
Outline: as §1

WW2 domain of WWOX = assay: ITC binding of WW1 domain of WWOX to WW2 domain and vice versa; parameters: species or system human

WW2W domain of WWOX, sequence (Q9NZC7 57-91 Y85W limits assumed): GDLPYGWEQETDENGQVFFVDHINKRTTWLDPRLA

| ΔH (WW2W domain of WWOX) | affinity of binding to WW1 domain (in words) (WW1 domain of WWOX) | ΔH [1] | enthalpy released relative to the PY3_WT peptide (WW1 domain of WWOX; ΔH of mutant versus PY3_WT) | affinity for WW2W domain relative to binding of WW1 domain (WW2W domain of WWOX; Tables 1 and 3 compared) | binding between the two WW domains (WW2 domain of WWOX) | Substance |
| --- | --- | --- | --- | --- | --- | --- |
| -4.74 ± 0.52 kcal/mol | in the order of hundreds of micromolar | -7.25 ± 0.88 kcal/mol | – | – | – | H-FNIPPPIYTSRA-OH [ErbB4_PY1] |
| -8.08 ± 1.09 kcal/mol | in the order of hundreds of micromolar | -4.88 ± 0.28 kcal/mol | – | – | – | H-GHSPPPAYTPMS-OH [ErbB4_PY2] |
| – | – | – | more than −5 kcal/mol | – | – | H-TVLPPPPYRARN-OH [PY3_A+5] |
| -4.15 ± 0.28 kcal/mol | – | -5.00 ± 0.30 kcal/mol | – | more than two-fold stronger | – | H-TVLPPPPYRHRN-OH [ErbB4_PY3] |
| – | – | – | – | – | no observable binding | WW1: WW1 domain (residues 16–50) of human WWOX, recombinant with N-terminal His-tag ({His‑tag}-DELPPGWEERTTKDGWVYYANHTEEKTQWEHPKTG) |
